This is an account of results in PMC8592256 (Nature structural & molecular biology, 2021).

What all share (format): binding
Assay [1] deals with human katanin AAA domain variability hotspot mutant constructs (L214C, T253N, A419L, T422K etc.). Put plainly: DSF, katanin AAA domain variability hotspot mutants. The procedure, abridged: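 Human katanin constructs (AAA domain aa 171–491, or aa 111–491; WT or mutants) were expressed in E. coli Rosetta (DE3) pLysS and purified by MBP-affinity, protease tag cleavage, anion exchange and gel filtration. Protein was 8 μM in 20 mM HEPES.Na, 120 mM NaCl, 5 mM MgCl2, 1 mM TCEP, 10 mM (NH4)2SO4, pH 7.5, with SYPRO Orange. Ligand was ADP 1 mM or compound 50–500 μM, in 5% DMSO final. Tm was taken as the minimum of the first derivative of fluorescence versus temperature.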
On the technique in general: In DSF a fluorescence change marks the thermal transition of the protein.

Assay [2] has as its target T1, FIGL1-WT (Homo sapiens, UniProt Q6PIW4).
T1 sequence (Q6PIW4 288-674): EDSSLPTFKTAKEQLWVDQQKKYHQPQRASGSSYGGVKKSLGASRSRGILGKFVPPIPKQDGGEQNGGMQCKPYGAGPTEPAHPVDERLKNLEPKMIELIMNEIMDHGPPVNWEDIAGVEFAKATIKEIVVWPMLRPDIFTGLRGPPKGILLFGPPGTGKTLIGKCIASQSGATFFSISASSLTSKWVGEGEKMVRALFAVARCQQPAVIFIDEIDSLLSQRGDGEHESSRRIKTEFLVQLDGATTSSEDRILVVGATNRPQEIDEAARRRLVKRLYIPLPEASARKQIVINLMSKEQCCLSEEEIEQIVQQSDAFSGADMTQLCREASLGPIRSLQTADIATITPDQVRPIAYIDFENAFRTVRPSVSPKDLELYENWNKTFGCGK
As to the kind of experiment: DSF, FIGL1-WT. Particulars: ADP 1 mM; WT and Asp-to-Cys mutant to a similar extent. The procedure, abridged: (§1)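 FIGL1 and HS-VPS4B (WT and Asp-to-Cys mutant) were scanned at 8 μM protein, with or without ADP 1 mM, in 20 mM HEPES.Na, 120 mM NaCl, 5 mM MgCl2, 1 mM TCEP, 10 mM (NH4)2SO4, pH 7.5. Buffer contained SYPRO Orange and 5% DMSO final. Melting temperature was taken from the minimum of the first derivative of the fluorescence–temperature curve. ΔTm was relative to the no-ADP control.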

In assay [3] the target is T2, HS-VPS4B-WT (Homo sapiens, UniProt O75351).
T2 sequence (O75351 1-444): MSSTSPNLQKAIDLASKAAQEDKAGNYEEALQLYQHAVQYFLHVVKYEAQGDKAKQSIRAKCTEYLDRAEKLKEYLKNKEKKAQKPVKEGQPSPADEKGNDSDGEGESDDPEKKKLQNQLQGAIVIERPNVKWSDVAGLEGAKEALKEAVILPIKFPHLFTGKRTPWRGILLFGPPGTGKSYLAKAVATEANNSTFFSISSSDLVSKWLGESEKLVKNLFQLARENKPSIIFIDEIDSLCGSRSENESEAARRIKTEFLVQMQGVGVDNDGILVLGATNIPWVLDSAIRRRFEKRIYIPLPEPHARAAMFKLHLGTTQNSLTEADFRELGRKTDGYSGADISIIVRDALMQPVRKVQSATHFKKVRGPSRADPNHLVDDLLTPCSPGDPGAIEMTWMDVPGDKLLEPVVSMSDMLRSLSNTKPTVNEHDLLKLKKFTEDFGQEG
As to the kind of experiment: DSF, HS-VPS4B-WT. Conditions: ADP 1 mM; WT and Asp-to-Cys mutant to a similar extent. The procedure, abridged:
as §1

SMILES strings stand for the structures.

Take `Nc1nc2c(-c3ccccc3)cccn2n1` [compound 1, 8-phenyl-triazolopyridine-2-amine]: the “effect of mutation on compound binding (DSF)” value in assay [1] (three of the four variability hotspot mutations, compound 500 μM) was “reduced compound binding”.
As for `Nc1ncnc2c1ncn2[C@@H]1O[C@H](COP(=O)(O)OP(=O)(O)O)[C@@H](O)[C@H]1O` [ADP, adenosine 5’-diphosphate], in assay [1] (ADP 1 mM, five alleles with mutations at the variability hotspots), the “shift in melting temperature (ΔTm)” value is “+4 to +6 °C”. In addition, the “increase in thermal stability on ADP binding” value in assay [2] is “~+3 °C”; in assay [3], “approximately +5 °C”.
